Results reported in ChEMBL document CHEMBL4052600 (J Med Chem, 2017).

Experiments:
[1] = molecular target: Phosphatidylinositol 4,5-bisphosphate 3-kinase catalytic subunit alpha isoform (Homo sapiens, UniProt P42336); test: Inhibition of PI3Kalpha (unknown origin) using PIP2 as substrate preincubated for 15 mins followed by substrate addition measured after 60 mins in presence of ATP by HTRF method
Outline: (§1)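 For PI3Kδ, substrate concentration limits measurable potency to about pIC50 9.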

[2] = molecular target: Phosphatidylinositol 4,5-bisphosphate 3-kinase catalytic subunit gamma isoform (Homo sapiens, UniProt P48736); test: Inhibition of PI3Kgamma (unknown origin) using PIP2 as substrate preincubated for 15 mins followed by substrate addition measured after 60 mins in presence of ATP by HTRF method
Sequence of Phosphatidylinositol 4,5-bisphosphate 3-kinase catalytic subunit gamma isoform (P48736 whole entry, canonical isoform): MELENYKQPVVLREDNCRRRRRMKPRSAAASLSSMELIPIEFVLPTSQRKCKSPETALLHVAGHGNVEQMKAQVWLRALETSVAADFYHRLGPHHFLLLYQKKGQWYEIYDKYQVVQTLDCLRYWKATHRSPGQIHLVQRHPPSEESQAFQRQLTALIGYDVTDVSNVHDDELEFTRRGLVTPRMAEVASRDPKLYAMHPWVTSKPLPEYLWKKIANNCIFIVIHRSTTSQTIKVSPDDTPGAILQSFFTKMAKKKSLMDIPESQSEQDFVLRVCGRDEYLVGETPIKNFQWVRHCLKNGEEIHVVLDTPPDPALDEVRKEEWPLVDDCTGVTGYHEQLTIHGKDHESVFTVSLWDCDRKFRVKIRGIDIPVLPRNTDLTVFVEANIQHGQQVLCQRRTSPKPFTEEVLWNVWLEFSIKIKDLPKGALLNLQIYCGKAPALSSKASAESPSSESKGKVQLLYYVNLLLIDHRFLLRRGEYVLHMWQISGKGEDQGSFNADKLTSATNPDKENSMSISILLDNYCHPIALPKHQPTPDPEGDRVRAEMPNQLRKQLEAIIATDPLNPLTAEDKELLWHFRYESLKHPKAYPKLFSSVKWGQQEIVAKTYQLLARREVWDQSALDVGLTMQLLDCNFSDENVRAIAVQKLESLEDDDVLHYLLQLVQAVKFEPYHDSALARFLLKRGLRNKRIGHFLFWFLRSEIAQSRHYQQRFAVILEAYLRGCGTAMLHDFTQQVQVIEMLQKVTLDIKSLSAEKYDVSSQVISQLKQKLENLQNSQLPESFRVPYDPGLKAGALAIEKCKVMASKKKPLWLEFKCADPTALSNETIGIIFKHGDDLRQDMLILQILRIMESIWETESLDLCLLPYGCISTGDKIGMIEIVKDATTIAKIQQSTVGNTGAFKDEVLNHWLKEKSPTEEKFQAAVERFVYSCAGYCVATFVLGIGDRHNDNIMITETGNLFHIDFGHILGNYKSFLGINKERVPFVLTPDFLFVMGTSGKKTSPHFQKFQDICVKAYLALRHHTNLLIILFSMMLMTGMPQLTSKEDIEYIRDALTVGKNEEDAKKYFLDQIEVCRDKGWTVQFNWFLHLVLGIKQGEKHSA

[3] = molecular target: T1, Phosphatidylinositol 4,5-bisphosphate 3-kinase catalytic subunit delta isoform (Homo sapiens, UniProt O00329); test: Inhibition of PI3Kdelta (unknown origin) using PIP2 as substrate preincubated for 15 mins followed by substrate addition measured after 60 mins in presence of ATP by HTRF method; outline: as §1
T1 sequence (O00329 whole entry): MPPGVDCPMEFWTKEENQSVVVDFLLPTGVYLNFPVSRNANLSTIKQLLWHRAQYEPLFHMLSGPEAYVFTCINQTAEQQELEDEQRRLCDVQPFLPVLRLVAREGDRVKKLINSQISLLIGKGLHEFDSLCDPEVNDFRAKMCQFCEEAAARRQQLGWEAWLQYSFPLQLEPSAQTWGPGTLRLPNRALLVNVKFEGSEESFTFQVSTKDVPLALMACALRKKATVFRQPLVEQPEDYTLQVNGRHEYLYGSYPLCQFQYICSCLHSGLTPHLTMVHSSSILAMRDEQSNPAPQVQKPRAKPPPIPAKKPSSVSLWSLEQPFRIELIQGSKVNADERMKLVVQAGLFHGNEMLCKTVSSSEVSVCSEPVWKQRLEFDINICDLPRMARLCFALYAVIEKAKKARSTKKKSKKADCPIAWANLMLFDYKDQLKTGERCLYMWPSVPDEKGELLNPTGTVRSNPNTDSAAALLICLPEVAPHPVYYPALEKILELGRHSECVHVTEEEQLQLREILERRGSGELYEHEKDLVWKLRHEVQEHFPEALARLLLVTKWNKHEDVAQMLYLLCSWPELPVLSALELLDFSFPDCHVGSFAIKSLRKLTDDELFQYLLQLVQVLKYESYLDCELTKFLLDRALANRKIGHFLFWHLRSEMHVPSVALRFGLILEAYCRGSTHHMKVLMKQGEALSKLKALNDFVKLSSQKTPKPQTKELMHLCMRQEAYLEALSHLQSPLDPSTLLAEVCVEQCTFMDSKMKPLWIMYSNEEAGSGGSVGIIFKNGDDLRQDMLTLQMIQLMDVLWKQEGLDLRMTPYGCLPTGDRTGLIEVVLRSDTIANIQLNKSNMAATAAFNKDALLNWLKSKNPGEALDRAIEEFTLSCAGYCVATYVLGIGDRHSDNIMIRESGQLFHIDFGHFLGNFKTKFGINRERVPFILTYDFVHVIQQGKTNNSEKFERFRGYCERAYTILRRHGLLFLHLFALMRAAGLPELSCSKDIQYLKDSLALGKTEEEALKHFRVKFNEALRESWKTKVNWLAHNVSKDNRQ

[4] = molecular target: Phosphatidylinositol 4,5-bisphosphate 3-kinase catalytic subunit beta isoform (Homo sapiens, UniProt P42338); test: Inhibition of PI3Kbeta (unknown origin) using PIP2 as substrate preincubated for 15 mins followed by substrate addition measured after 60 mins in presence of ATP by HTRF method
Sequence of Phosphatidylinositol 4,5-bisphosphate 3-kinase catalytic subunit beta isoform (P42338 whole entry, canonical isoform): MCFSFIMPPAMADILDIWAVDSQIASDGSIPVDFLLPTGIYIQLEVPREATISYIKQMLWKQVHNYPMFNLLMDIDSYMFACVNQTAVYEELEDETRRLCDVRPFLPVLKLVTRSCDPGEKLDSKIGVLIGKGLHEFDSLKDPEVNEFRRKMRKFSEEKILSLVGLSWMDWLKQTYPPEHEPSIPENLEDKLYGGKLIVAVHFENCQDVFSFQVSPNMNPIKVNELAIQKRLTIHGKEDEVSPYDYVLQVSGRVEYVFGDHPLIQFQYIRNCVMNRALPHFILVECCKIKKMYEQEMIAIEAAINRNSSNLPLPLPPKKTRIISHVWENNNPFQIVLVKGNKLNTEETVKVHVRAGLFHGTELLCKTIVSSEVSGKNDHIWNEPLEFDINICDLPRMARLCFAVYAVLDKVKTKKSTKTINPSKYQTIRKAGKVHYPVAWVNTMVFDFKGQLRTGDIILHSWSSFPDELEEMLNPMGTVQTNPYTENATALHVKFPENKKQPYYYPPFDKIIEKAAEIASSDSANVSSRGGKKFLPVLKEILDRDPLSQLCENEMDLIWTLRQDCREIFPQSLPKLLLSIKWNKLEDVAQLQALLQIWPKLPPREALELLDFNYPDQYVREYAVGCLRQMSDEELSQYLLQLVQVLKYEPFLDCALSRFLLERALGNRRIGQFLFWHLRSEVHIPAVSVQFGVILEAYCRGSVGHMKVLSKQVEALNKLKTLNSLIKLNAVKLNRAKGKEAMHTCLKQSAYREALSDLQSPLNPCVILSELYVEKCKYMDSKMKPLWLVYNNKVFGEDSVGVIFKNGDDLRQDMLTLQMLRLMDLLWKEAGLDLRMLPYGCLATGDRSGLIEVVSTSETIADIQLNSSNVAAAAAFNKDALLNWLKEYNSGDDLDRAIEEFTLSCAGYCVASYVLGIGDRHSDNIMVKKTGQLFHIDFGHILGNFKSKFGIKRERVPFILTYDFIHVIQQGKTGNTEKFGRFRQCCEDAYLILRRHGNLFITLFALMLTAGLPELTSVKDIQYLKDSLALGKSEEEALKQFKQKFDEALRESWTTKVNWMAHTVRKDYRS

[5] = molecular target: C-C chemokine receptor type 5 (Homo sapiens, UniProt P51681); test: Antagonist activity at human CCR5 expressed in HEK 293 Glosensor cells assessed as reduction in RANTES-induced intracellular calcium levels preincubated for 30 mins followed by RANTES addition measured at 2 secs time interval for 5 mins by Fluo-4-AM dye based fluorescence assay; format: functional, cell-based
Sequence of C-C chemokine receptor type 5 (P51681 whole entry): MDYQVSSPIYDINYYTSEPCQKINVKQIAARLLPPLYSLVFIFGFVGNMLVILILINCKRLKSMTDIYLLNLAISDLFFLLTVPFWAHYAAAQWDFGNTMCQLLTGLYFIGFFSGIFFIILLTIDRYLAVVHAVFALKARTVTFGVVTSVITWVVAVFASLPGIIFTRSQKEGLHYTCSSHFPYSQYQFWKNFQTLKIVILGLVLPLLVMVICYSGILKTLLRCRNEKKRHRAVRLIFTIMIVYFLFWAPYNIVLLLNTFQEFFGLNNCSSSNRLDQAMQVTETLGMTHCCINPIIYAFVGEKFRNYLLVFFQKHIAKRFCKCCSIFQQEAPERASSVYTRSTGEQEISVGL

Sequence of Phosphatidylinositol 4,5-bisphosphate 3-kinase catalytic subunit alpha isoform (P42336 whole entry, canonical isoform): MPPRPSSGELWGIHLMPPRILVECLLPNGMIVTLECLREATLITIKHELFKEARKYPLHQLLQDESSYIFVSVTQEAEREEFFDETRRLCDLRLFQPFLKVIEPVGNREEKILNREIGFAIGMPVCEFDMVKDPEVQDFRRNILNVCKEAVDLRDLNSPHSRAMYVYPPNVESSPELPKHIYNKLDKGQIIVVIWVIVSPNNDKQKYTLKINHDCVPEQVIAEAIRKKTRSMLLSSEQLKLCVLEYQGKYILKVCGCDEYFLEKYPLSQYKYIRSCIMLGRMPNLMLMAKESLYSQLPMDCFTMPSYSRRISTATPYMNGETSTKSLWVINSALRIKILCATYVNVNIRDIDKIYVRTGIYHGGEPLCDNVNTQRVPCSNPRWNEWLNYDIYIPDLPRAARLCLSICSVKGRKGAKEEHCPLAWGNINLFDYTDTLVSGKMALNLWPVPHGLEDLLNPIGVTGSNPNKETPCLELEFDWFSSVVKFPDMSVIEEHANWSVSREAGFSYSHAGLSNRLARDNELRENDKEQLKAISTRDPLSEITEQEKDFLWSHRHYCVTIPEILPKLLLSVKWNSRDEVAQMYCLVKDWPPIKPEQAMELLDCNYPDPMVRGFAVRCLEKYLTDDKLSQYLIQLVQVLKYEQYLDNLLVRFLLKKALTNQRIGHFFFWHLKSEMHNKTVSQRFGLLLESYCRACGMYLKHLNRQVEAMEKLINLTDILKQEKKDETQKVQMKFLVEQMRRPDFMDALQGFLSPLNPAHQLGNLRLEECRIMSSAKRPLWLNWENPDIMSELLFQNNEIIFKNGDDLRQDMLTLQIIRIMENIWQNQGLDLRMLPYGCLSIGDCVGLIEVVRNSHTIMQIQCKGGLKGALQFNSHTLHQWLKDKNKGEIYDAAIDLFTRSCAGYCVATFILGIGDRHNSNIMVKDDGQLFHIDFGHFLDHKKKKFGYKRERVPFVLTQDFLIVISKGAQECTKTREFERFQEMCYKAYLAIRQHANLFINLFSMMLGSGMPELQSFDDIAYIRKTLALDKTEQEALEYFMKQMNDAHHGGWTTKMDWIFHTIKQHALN

SMILES | IC50 [1] | IC50 [2] | IC50 [3] | IC50 [4] | Kd [5]
Cc1nnc2n1[C@H]1CCN(CC[C@H](NC(=O)C3CCC(F)(F)CC3)c3ccccc3)C[C@H]1CC2 (racemic) |  |  |  |  | 0.316 µM
Cc1nnc2n1[C@H]1CCN(Cc3cc4nc(-c5cccc6[nH]ccc56)nc(N5CCOCC5)c4s3)C[C@@H]1CC2 (relative stereo) | 2 µM | 0.794 µM | 0.001 µM | 0.316 µM | 
FC(F)(F)c1nnc2n1[C@H]1CCN(Cc3cc4nc(-c5cccc6[nH]ccc56)nc(N5CCOCC5)c4s3)C[C@H]1CC2 (relative stereo) | 1.58 µM | 0.631 µM | 0.000794 µM | 0.1 µM | 
Oc1cccc(-c2nc(N3CCOCC3)c3sc(CN4CC[C@H]5[C@@H](CCc6nnc(C(F)(F)F)n65)C4)cc3n2)c1 (relative stereo) | 0.0316 µM | 0.2 µM | 0.001 µM | 0.0501 µM | 
Cc1nnc2n1[C@H]1CCN(Cc3cc4nc(-c5cccc6[nH]ccc56)nc(N5CCOCC5)c4s3)C[C@H]1CC2 (relative stereo) | 3.16 µM | 1.58 µM | 0.000794 µM | 0.316 µM | 
Cc1nnc2n1[C@@H]1CCN(CC[C@H](NC(=O)C3CCC(F)(F)CC3)c3ccccc3)C[C@@H]1CC2 (relative stereo) |  |  |  |  | 0.01 µM
Cc1nnc2n1[C@H]1CCN(Cc3cc4nc(-c5cccc(O)c5)nc(N5CCOCC5)c4s3)C[C@@H]1CC2 (relative stereo) | 0.1 µM | 0.501 µM | 0.000794 µM | 0.126 µM | 
Oc1cccc(-c2nc(N3CCOCC3)c3sc(CN4CC[C@H]5[C@H](CCc6nnc(C(F)(F)F)n65)C4)cc3n2)c1 (relative stereo) | 0.0631 µM | 0.158 µM | 0.000631 µM | 0.0501 µM | 

Other lines, results leading:

IC50 [1] | IC50 [2] | IC50 [3] | IC50 [4] | Kd [5] | SMILES
0.1 µM | 0.2 µM | 0.00398 µM | 0.158 µM |  | Cc1nncn1C1CCN(Cc2cc3nc(-c4cccc(O)c4)nc(N4CCOCC4)c3s2)CC1
0.0631 µM | 0.158 µM | 0.00251 µM | 0.1 µM |  | Oc1cccc(-c2nc(N3CCOCC3)c3sc(CN4CCC(n5cnnc5C(F)(F)F)CC4)cc3n2)c1
0.316 µM | 0.794 µM | 0.02 µM | 1.26 µM |  | FC(F)(F)c1nncn1C1CCN(Cc2cc3nc(-c4cccc5[nH]ncc45)nc(N4CCOCC4)c3s2)CC1
0.316 µM | 1 µM | 0.01 µM | 1 µM |  | Cc1nncn1C1CCN(Cc2cc3nc(-c4cccc5[nH]ncc45)nc(N4CCOCC4)c3s2)CC1
3.98 µM | 3.16 µM | 0.02 µM | 0.794 µM |  | FC(F)(F)c1nncn1C1CCN(Cc2cc3nc(-c4cccc5[nH]ccc45)nc(N4CCOCC4)c3s2)CC1
2 µM |  | 0.00398 µM | 0.398 µM |  | Cc1nncn1C1CCN(Cc2cc3nc(-c4cccc5[nH]ccc45)nc(N4CCOCC4)c3s2)CC1
0.158 µM | 0.316 µM | 0.00398 µM | 0.501 µM |  | Cc1nnc2n1[C@H]1CCN(Cc3cc4nc(-c5cccc6[nH]ncc56)nc(N5CCOCC5)c4s3)C[C@@H]1CC2 (relative stereo)
0.316 µM | 0.794 µM | 0.00251 µM | 0.398 µM |  | FC(F)(F)c1nnc2n1[C@H]1CCN(Cc3cc4nc(-c5cccc6[nH]ncc56)nc(N5CCOCC5)c4s3)C[C@H]1CC2 (relative stereo)
0.158 µM | 1 µM | 0.00794 µM | 0.631 µM |  | FC(F)(F)c1nnc2n1[C@H]1CCN(Cc3cc4nc(-c5cccc6[nH]ncc56)nc(N5CCOCC5)c4s3)C[C@@H]1CC2 (relative stereo)
0.501 µM | 0.398 µM | 0.00158 µM | 0.158 µM |  | FC(F)(F)c1nnc2n1[C@H]1CCN(Cc3cc4nc(-c5cccc6[nH]ccc56)nc(N5CCOCC5)c4s3)C[C@@H]1CC2 (relative stereo)
1.58 µM | 1.26 µM | 0.00316 µM | 1.26 µM |  | Cc1nnc2n1[C@H]1CCN(Cc3cc4nc(-c5cccc6[nH]ncc56)nc(N5CCOCC5)c4s3)C[C@H]1CC2 (relative stereo)
